Laboratory results as given in ChEMBL document CHEMBL1122326, “Nonsteroidal antiinflammatory agents. 2. [(Heteroarylamino)phenyl]alkanoic acids” (J Med Chem, 1983).

Columns and labels:
Rattus norvegicus [1] = test: ED50 value was evaluated for antiinflammatory activity by carrageenan-induced rat paw edema method (CPE) on peroral administration; assay type: functional; conditions: po
Method in brief: (§1)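 Male Wistar rats, 5 to 10 per dose, 4 to 5 doses per drug, given orally in 0.5% aqueous tragacanth. Edema was induced by subcutaneous carrageenin into the left hind paw. A rat counted as positive at ≥25% inhibition versus vehicle at 3 h. ED50 with 95% confidence limits was calculated by Litchfield-Wilcoxon, after a screen at 80 mg/kg.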

Mus musculus [2] = test: ED50 value was evaluated for analgesic activity by phenylquinone -induced writhing test in mice on peroral administration; assay type: functional; conditions: po
Method in brief: (§2)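 Female ddN mice, 5 to 15 per dose, given drug orally in 0.5% aqueous tragacanth. Writhing was induced by ip phenylquinone (0.03%), and writhes were counted over 15 min.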

Mus musculus [3] = test: ED50 value was evaluated for analgesic activity by phenylquinone -induced writhing test in ddN strain mice on peroral administration; value ranges from 32.7-76.20; assay type: functional; conditions: po
Rattus norvegicus [4] = test: Evaluated for the UD50 value by gastric ulcer assay in rats on peroral administration of dose; value ranges from 82.3-182; assay type: functional, Stomach
Method in brief: (§3)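 Male Wistar rats fasted for 24 h were given a single oral dose in 0.5% aqueous tragacanth and killed 6 h later. Stomachs were inspected macroscopically. UD50 is the dose producing ulcers in 50% of rats, taken from each compound's regression line.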

Rattus norvegicus [5] = test: ED50 value was evaluated for antiinflammatory activity by carrageenan-induced rat paw edema method (CPE) on peroral administration; value may range from 50.5 to 120.0; assay type: functional; conditions: po; method in brief: as §1
Rattus norvegicus [6] = test: Evaluated for the UD50 value by gastric ulcer assay in rats on peroral administration of dose; value may range from 368-807; assay type: functional, Stomach; method in brief: as §3
[7] = Evaluated for the acute lethal toxicity in mice on peroral administration of dose; value may range from 430 to 1236; assay type: organism-based; conditions: mouse, in vivo, po
Method in brief: (§4)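 Single oral dose, in 0.5% aqueous tragacanth, given to male Std:ddY mice. LD50 was derived from mortality over 7 days.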

[8] = Ratio between UD50 and ED50 in carrageenan paw edema was determined; assay type: functional
Method in brief: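 Gastric UD50 (fasted male Wistar rats, single oral dose, stomach scored macroscopically at 6 h) was divided by oral CPE ED50 (male Wistar rats, paw carrageenin, ≥25% inhibition at 3 h, Litchfield-Wilcoxon).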

Mus musculus [9] = test: ED50 value was evaluated for analgesic activity by phenylquinone -induced writhing test in mice on peroral administration; value may range from 20.6 to 66.0; assay type: functional; conditions: po; method in brief: as §2
Mus musculus [10] = test: ED50 value was evaluated for analgesic activity by phenylquinone -induced writhing test in mice on peroral administration; value may range from 35.3 to 283; assay type: functional; conditions: po; method in brief: as §2
Rattus norvegicus [11] = test: ED50 value was evaluated for antiinflammatory activity by carrageenan-induced rat paw edema method (CPE) on peroral administration; value may range from 7.05 to 37.13; assay type: functional; conditions: po; method in brief: as §1
Rattus norvegicus [12] = test: ED50 value was evaluated for antiinflammatory activity by carrageenan-induced rat paw edema method (CPE) on peroral administration; value may range from 12.71 to 51.24; assay type: functional; conditions: po; method in brief: as §1
Rattus norvegicus [13] = test: ED50 value was evaluated for antiinflammatory activity by carrageenan-induced rat paw edema method (CPE) on peroral administration; value may range from 3.87 to 25.90; assay type: functional; conditions: po; method in brief: as §1
Rattus norvegicus [14] = test: Evaluated for the UD50 value by gastric ulcer assay in rats on peroral administration of dose; assay type: functional, Stomach; method in brief: as §3
[15] = Evaluated for the acute lethal toxicity in mice on peroral administration of dose; value may range from 1539 to 2362; assay type: organism-based; conditions: mouse, in vivo, po; method in brief: as §4
Mus musculus [16] = test: ED50 value was evaluated for analgesic activity by phenylquinone-induced writhing test in mice on peroral administration; assay type: functional; conditions: po; method in brief: as §2
Rattus norvegicus [17] = test: ED50 value was evaluated for antiinflammatory activity by carrageenan-induced rat paw edema method (CPE) on peroral administration; value may range from 39.61 to 80.81; assay type: functional; conditions: po; method in brief: as §1

With `CC(C(=O)O)c1ccc(Nc2ccccn2)cc1Cl` (stereo not drawn) the ED50 (Rattus norvegicus [1]) was ≥ 80 mg/kg and the ED50 (Mus musculus [2]) was ≥ 100 mg/kg.

With `Cc1ccc(Nc2ccc(C(C)C(=O)O)cc2)nc1` (stereo not drawn) the ED50 (Rattus norvegicus [1]) was ≥ 80 mg/kg and the ED50 (Mus musculus [2]) was ≥ 100 mg/kg.

Work on `CC(C)Cc1ccc(C(C)C(=O)O)cc1` (stereo not drawn) [IBUPROFEN] yielded an ED50 (Mus musculus [3]) of 50 mg/kg and a UD50 (Rattus norvegicus [4]) of 124.6 mg/kg.

In the case of `CC(C(=O)O)c1cccc(Nc2ccccn2)c1` (stereo not drawn), the ED50 (Rattus norvegicus [5]) is reported as 77.9 mg/kg and the ED50 (Mus musculus [2]) is reported as > 100 mg/kg.

With `O=C(O)Cc1ccc(Nc2ccncc2)cc1` the ED50 (Rattus norvegicus [1]) was > 80 mg/kg.

For `O=C(O)Cc1cccc(Nc2ccccn2)c1`, the ED50 (Rattus norvegicus [1]) was > 80 mg/kg and the ED50 (Mus musculus [2]) was ≥ 100 mg/kg.

With `O=C(O)Cc1ccc(Nc2ccc3ccccc3n2)cc1` the ED50 (Rattus norvegicus [1]) was > 80 mg/kg and the ED50 (Mus musculus [2]) was ≥ 100 mg/kg.

For `CC(C(=O)O)c1ccc(Nc2ccccn2)c(Cl)c1` (stereo not drawn), the UD50 (Rattus norvegicus [6]) was 545 mg/kg, the LD50 [7] was 729 mg/kg and the Ratio [8] was 41.6.

With `CC(C(=O)O)c1ccc(Nc2ccc3ccccc3n2)cc1` (stereo not drawn) the ED50 (Rattus norvegicus [1]) was > 80 mg/kg and the ED50 (Mus musculus [2]) was ≥ 100 mg/kg.

Molecule `Cc1cc(C(C)C(=O)O)ccc1Nc1ccccn1` (stereo not drawn) has an ED50 (Mus musculus [9]) of 36.9 mg/kg and an ED50 (Rattus norvegicus [1]) of 16.8 mg/kg.

With `CC(C(=O)O)c1ccc(Nc2ccc(Br)cn2)cc1` (stereo not drawn) the ED50 (Mus musculus [10]) was 100 mg/kg and the ED50 (Rattus norvegicus [1]) was ≥ 80 mg/kg.

For `Cc1cccnc1Nc1ccc(C(C)C(=O)O)cc1` (stereo not drawn), the ED50 (Rattus norvegicus [1]) was ≥ 80 mg/kg and the ED50 (Mus musculus [2]) was ≥ 100 mg/kg.

In the case of `CC(C(=O)O)c1ccc(Nc2ccncc2)cc1` (stereo not drawn), the ED50 (Rattus norvegicus [1]) is reported as > 80 mg/kg and the ED50 (Mus musculus [2]) is reported as ≥ 100 mg/kg.

With `Cc1cc(Nc2ccc(C(C)C(=O)O)cc2)ncn1` (stereo not drawn) the ED50 (Rattus norvegicus [1]) was > 80 mg/kg and the ED50 (Mus musculus [2]) was ≥ 100 mg/kg.

In the case of `Cc1cccc(Nc2ccc(C(C)C(=O)O)cc2)n1` (stereo not drawn), the ED50 (Rattus norvegicus [1]) is reported as > 80 mg/kg and the ED50 (Mus musculus [2]) is reported as > 100 mg/kg.

With `O=C(O)Cc1ccc(Nc2ccccn2)cc1` the ED50 (Rattus norvegicus [11]) was 15.8 mg/kg and the ED50 (Mus musculus [2]) was > 100 mg/kg.

In the case of `CC(C(=O)O)c1ccc(Nc2ccccc2)cc1` (stereo not drawn), the ED50 (Rattus norvegicus [12]) is reported as 25.5 mg/kg and the ED50 (Mus musculus [2]) is reported as > 100 mg/kg.

For `Cc1cc(Nc2ccc(CC(=O)O)cc2)ncn1`, the ED50 (Rattus norvegicus [1]) was > 80 mg/kg and the ED50 (Mus musculus [2]) was > 100 mg/kg.

With `CC(C(=O)O)c1ccc(Nc2ccccn2)cc1` (stereo not drawn) the ED50 (Rattus norvegicus [13]) was 10 mg/kg, the UD50 (Rattus norvegicus [14]) was >640 mg/kg and the LD50 [15] was 1910 mg/kg. For the same molecule, the Ratio [8] was > 64.

In the case of `Cc1ccnc(Nc2ccc(C(C)C(=O)O)cc2)c1` (stereo not drawn), the ED50 (Rattus norvegicus [1]) is reported as > 80 mg/kg and the ED50 (Mus musculus [2]) is reported as > 100 mg/kg.

In the case of `CC(C(=O)O)c1ccc(Nc2ccc(Cl)cn2)cc1` (stereo not drawn), the ED50 (Rattus norvegicus [1]) is reported as ≥ 80 mg/kg and the ED50 (Mus musculus [2]) is reported as ≥ 100 mg/kg.

For `CSc1nccc(Nc2ccc(CC(=O)O)cc2)n1`, the ED50 (Mus musculus [16]) was > 100 mg/kg and the ED50 (Rattus norvegicus [1]) was > 80 mg/kg.

For `CC(C(=O)O)c1ccc(Nc2ccc([N+](=O)[O-])cn2)cc1` (stereo not drawn), the ED50 (Rattus norvegicus [17]) was 56.6 mg/kg and the ED50 (Mus musculus [2]) was ≥ 100 mg/kg.
